Laboratory results from ChEMBL document CHEMBL1142812, “Synthesis and structure-activity relationship of imidazo[1,2-a]benzimidazoles as corticotropin-releasing factor 1 receptor antagonists” (Bioorg Med Chem Lett, 2005).
pKi: −log10 of the molar value.

Columns and labels:
[1] = molecular target: T1, Corticotropin-releasing factor receptor 1 (Homo sapiens, UniProt P34998); experiment: Binding affinity for human corticotropin releasing factor receptor 1
T1 sequence (P34998 whole entry): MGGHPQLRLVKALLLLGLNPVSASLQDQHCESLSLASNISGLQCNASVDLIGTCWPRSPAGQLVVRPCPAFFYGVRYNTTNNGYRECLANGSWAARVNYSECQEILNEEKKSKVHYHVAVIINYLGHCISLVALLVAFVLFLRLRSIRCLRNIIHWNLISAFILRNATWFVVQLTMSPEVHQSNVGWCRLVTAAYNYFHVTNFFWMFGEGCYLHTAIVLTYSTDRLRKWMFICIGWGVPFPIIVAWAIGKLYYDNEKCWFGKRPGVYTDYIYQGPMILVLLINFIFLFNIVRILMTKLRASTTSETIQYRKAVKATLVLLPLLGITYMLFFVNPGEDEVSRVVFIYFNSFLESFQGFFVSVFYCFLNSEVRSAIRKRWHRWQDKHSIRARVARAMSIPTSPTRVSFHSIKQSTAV

[2] = Mean plasma area under curve (dissolved in DMSO) at 10 mg/kg of oral administration in rat was determined; assay type: ADME, organism-based; design: dose 10 mg/kg, route oral
Summary of the method: (§1)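 Rats dosed with the compound at 10 mg/kg orally and 2 mg/kg intravenously, in 10/10/80 Cremophor/DMSO/water. Dosing volumes were 3 mL/kg p.o. and 1 mL/kg i.v. Plasma concentrations were followed over time to derive clearance, volume of distribution, terminal half-life, oral AUC and oral bioavailability.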

[3] = Volume of distribution (dissolved in DMSO) at 2 mg/kg of […] administration in rat was determined; assay type: ADME, organism-based; design: dose 2 mg/kg; conditions: in vivo
[4] = Volume of distribution (dissolved in DMSO) at 2 mg/kg of intravenous administration in rat was determined; assay type: ADME, organism-based; design: dose 2 mg/kg, route intravenous; conditions: in vivo; summary of the method: as §1
[5] = Plasma clearance (dissolved in DMSO) at 2 mg/kg of intravenous administration in rat was determined; assay type: ADME, organism-based; design: dose 2 mg/kg, route intravenous; summary of the method: as §1
[6] = Brain concentration to plasma concentration ratio (dissolved in DMSO) at 2 mg/kg of intravenous administration in rat after 2 h; assay type: ADME, organism-based; design: dose 2 mg/kg, route intravenous; conditions: brain and plasma, read-out: B/P
Summary of the method: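 Compound given intravenously to rats at 2 mg/kg in 10/10/80 Cremophor/DMSO/water at 1 mL/kg. Brain and plasma concentrations were measured at 2 h and expressed as a brain-to-plasma ratio.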

[7] = Bioavailability (dissolved in DMSO) at 10 mg/kg of oral administration in rat was determined; assay type: ADME, organism-based; conditions: in vivo; summary of the method: as §1
[8] = Terminal half life (dissolved in DMSO) at 2 mg/kg of intravenous administration in rat was determined; assay type: ADME, organism-based; design: dose 2 mg/kg, route intravenous; conditions: in vivo; summary of the method: as §1
[9] = Plasma clearance (dissolved in DMSO) at 2 mg/kg of intravenous administration in rat was determined
[10] = Terminal half life (dissolved in DMSO) at 2 mg/kg of intravenous administration in rat was determined; conditions: in vivo
[11] = Maximum peak plasma concentration (dissolved in DMSO) at 10 mg/kg of p.o. administration in rat was determined; conditions: po

Row | pKi [1] | other results | Compound
1 | 6.24 |  | CCCN(CC1CC1)C(=O)c1c(CC)nc2n(-c3c(C)cc(C)cc3C)c3ccccc3n12
2 | 6.39 |  | CCCN(CCc1ccccc1)Cc1c(C(F)(F)F)nc2n(-c3ccc(C(C)C)cc3Br)c3ccccc3n12
3 | 7.59 |  | CCCN(Cc1c(C(F)(F)F)nc2n(-c3c(C)cc(C)cc3C)c3ccccc3n12)CC1CCC1
4 | 6.86 |  | C=CCN(CC=C)Cc1c(C(F)(F)F)nc2n(-c3c(C)cc(C)cc3C)c3ccccc3n12
5 | 7.68 |  | CCCN(Cc1c(CC)nc2n(-c3c(C)cc(C)cc3C)c3ccccc3n12)CC1CC1
6 | 5.45 |  | CCCN(CC1CC1)C(=O)c1c(C(F)(F)F)nc2n(-c3c(C)cc(C)cc3C)c3ccccc3n12
7 | 7.70 |  | CCCN(Cc1c(C)nc2n(-c3c(C)cc(C)cc3C)c3ccccc3n12)CC1CC1
8 | 6.82 |  | CCCN(Cc1c(C(F)(F)F)nc2n(-c3ccc(C(C)C)cc3Br)c3ccccc3n12)CC1CC1
9 | 6.43 |  | CCCN(Cc1c(C(F)(F)F)nc2n(-c3ccc(Cl)cc3Cl)c3ccccc3n12)CC1CC1
10 | 7.23 |  | CCCN(Cc1c(C)nc2n(-c3c(C)cc(C)cc3C)c3ccc(F)cc3n12)CC1CC1
11 | 6.44 |  | CCCN(CC1CC1)C(=O)c1c(C)nc2n(-c3c(C)cc(C)cc3C)c3ccccc3n12
12 | 6.21 |  | Cc1cc(C)c(-n2c3ccccc3n3c(CN(CCc4ccccc4)CCC(F)(F)F)c(C(F)(F)F)nc23)c(C)c1
13 | 6.60 |  | CCCN(CCc1ccccc1)Cc1c(C(F)(F)F)nc2n(-c3c(C)cc(C)cc3C)c3ccccc3n12
14 | 7.12 |  | CCCN(Cc1c(C(F)(F)F)nc2n(-c3c(C)cc(C)cc3C)c3ccccc3n12)CC(F)(F)F
15 | 8.15 |  | Cc1cc(C)c(-n2c3ccccc3n3c(CN(CC4CC4)CC(F)(F)F)c(C(F)(F)F)nc23)c(C)c1
16 | 7.89 |  | Cc1cc(C)c(-n2c3ccccc3n3c(CN(CCC(F)(F)F)CC4CC4)c(C(F)(F)F)nc23)c(C)c1
17 | 5.85 |  | CCN(CCC1CC1)Cc1c(C(F)(F)F)nc2n(-c3c(C)cc(C)cc3C)c3ccccc3n12
18 | 5.56 |  | CCN(Cc1ccccc1)Cc1c(C(F)(F)F)nc2n(-c3c(C)cc(C)cc3C)c3ccccc3n12
19 | 5.39 |  | CCCN(Cc1ccccc1)Cc1c(C(F)(F)F)nc2n(-c3c(C)cc(C)cc3C)c3ccccc3n12
20 | 6.19 |  | Cc1cc(C)c(-n2c3ccccc3n3c(CN(CCC4CC4)CC(F)(F)F)c(C(F)(F)F)nc23)c(C)c1
21 | 7.27 |  | CC(C)c1ccc(-n2c3ccccc3n3c(CN(CC4CC4)CC4CC4)c(C(F)(F)F)nc23)c(Br)c1

Row | pKi [1] | other results | Compound
22 | 6.15 |  | CCCCN(CC)Cc1c(C(F)(F)F)nc2n(-c3c(C)cc(C)cc3C)c3ccccc3n12
23 | 6.13 |  | Cc1cc(C)c(-n2c3ccccc3n3c(CN(CCc4ccccc4)CC(F)(F)F)c(C(F)(F)F)nc23)c(C)c1
24 | 5.93 |  | CCCN(CC1CC1)C(=O)c1c(C)nc2n(-c3c(C)cc(C)cc3C)c3ccc(F)cc3n12
25 | 6.54 |  | Cc1cc(C)c(-n2c3ccccc3n3c(CN(CCC(F)(F)F)CC(F)(F)F)c(C(F)(F)F)nc23)c(C)c1
26 | 7.96 |  | Cc1cc(C)c(-n2c3ccccc3n3c(CN(CC4CC4)CC4CC4)c(C(F)(F)F)nc23)c(C)c1
27 | 6.34 |  | Cc1cc(C)c(-n2c3ccccc3n3c(CN(CCC4CC4)CCC(F)(F)F)c(C(F)(F)F)nc23)c(C)c1
28 | 7.17 |  | CCCN(CCC(F)(F)F)Cc1c(C(F)(F)F)nc2n(-c3c(C)cc(C)cc3C)c3ccccc3n12
29 | 5.11 |  | CCCCN(Cc1ccccc1)Cc1c(C(F)(F)F)nc2n(-c3c(C)cc(C)cc3C)c3ccccc3n12
30 | 6.03 |  | CCCN(CC1CC1)C(=O)c1c(CC)nc2n(-c3c(C)cc(C)cc3C)c3ccc(F)cc3n12
31 | 6.82 |  | CCCN(Cc1c(CC)nc2n(-c3c(C)cc(C)cc3C)c3ccc(F)cc3n12)CC1CC1
32 | 7.12 |  | CCCN(Cc1c(C(F)(F)F)nc2n(-c3c(C)cc(C)cc3C)c3ccccc3n12)CC(F)(F)C(F)(F)F
33 | 6.24 |  | Cc1cc(C)c(-n2c3ccccc3n3c(CN(C)Cc4ccccc4)c(C(F)(F)F)nc23)c(C)c1
34 | 6.44 |  | CCCN(CCC1CC1)Cc1c(C(F)(F)F)nc2n(-c3c(C)cc(C)cc3C)c3ccccc3n12
35 | 7.55 |  | CCN(Cc1c(C(F)(F)F)nc2n(-c3c(C)cc(C)cc3C)c3ccccc3n12)CC1CC1
36 | 7.28 |  | Cc1cc(C)c(-n2c3ccccc3n3c(CN(CC4CCC4)CC(F)(F)F)c(C(F)(F)F)nc23)c(C)c1
37 | 7.47 |  | Cc1cc(C)c(-n2c3ccccc3n3c(CN(CC4CC4)CC(F)(F)C(F)(F)F)c(C(F)(F)F)nc23)c(C)c1
38 | 7.64 | AUC [2]: 11400 ng·h/mL; Vd [3]: 0.6 L/kg; Vd [4]: 0.6 L/kg; clearance [5]: 5.1 mL/min/kg; Kp at 2 h [6]: 0.03; bioavailability [7]: 35%; half-life [8]: 4.1 h; CL/F [9]: 5.1 mL/min/kg; half-life [10]: 4.1 h; Cmax [11]: 2380 ng/mL | CCCN(Cc1c(C(F)(F)F)nc2n(-c3c(C)cc(C)cc3C)c3ccccc3n12)CC1CC1
39 | 6.48 |  | Cc1cc(C)c(-n2c3ccccc3n3c(CN(CCc4ccccc4)CCc4ccccc4)c(C(F)(F)F)nc23)c(C)c1
40 | 5.80 |  | CCCN(CCc1ccccc1)Cc1c(C(F)(F)F)nc2n(-c3ccc(Cl)cc3Cl)c3ccccc3n12
41 | 6.62 |  | FC(F)(F)c1nc2n(-c3ccc(Cl)cc3Cl)c3ccccc3n2c1CN(CC1CC1)CC1CC1
